Measured values: paper PMC2846203 (Journal of natural products, 2010)
Read-outs that look alike come from different tables or passages of the source. Marks after values point to notes of the source that are not given here.

What was measured:
mice [1] = settings: mouse, cited from earlier work
mice [2] = settings: mouse, cited from earlier work; remark: listed apart in the source
α4β2 nAChR = α4β2 nAChR (Rattus norvegicus, UniProt P09483+P12390); assay: [3H]epibatidine binding assay; settings: ratio of Ki values
Chain of α4β2 nAChR (P12390 25-500): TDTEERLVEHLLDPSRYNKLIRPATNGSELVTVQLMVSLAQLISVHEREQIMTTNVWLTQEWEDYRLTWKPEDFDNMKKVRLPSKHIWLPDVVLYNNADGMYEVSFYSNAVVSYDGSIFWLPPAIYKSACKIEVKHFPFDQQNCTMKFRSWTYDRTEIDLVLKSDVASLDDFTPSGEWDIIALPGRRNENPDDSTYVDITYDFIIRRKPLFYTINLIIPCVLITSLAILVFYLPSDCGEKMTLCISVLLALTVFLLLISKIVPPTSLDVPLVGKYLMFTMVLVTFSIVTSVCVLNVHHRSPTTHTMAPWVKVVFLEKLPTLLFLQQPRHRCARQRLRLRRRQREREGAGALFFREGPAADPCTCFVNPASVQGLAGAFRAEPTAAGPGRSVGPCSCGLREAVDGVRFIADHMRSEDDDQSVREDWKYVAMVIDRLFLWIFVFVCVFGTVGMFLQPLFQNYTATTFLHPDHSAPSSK
Chain of α4β2 nAChR (P09483 31-630): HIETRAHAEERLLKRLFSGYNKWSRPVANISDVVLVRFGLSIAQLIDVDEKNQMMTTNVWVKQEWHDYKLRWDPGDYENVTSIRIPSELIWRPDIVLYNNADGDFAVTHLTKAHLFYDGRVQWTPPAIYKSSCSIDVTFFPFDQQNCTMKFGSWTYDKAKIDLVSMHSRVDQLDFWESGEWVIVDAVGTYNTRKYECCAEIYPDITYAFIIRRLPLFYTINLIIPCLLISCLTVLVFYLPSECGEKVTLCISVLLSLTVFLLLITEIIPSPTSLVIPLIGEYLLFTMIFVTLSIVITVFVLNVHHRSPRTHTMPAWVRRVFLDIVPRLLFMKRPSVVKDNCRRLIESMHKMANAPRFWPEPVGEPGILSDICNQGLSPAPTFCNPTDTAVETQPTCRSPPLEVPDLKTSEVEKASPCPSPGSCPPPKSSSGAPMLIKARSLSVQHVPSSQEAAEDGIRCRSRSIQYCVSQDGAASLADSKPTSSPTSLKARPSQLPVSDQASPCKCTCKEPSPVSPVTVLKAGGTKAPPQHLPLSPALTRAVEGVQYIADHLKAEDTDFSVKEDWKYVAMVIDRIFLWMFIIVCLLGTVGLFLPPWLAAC

mice [3] = settings: mouse, cited from earlier work; remark: listed apart in the source
mice [4] = settings: mouse, cited from earlier work; remark: listed apart in the source
mice [5] = assay: antagonism of nicotine-induced antinociception, hot-plate test; type: in vivo, mouse; settings: for times more potent as an antagonist than varenicline in the hot-plate test: ratio of AD50 values
mice [6] = assay: tail-flick test; type: in vivo, mouse
Method in brief: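 D'Amour–Smith tail-flick in mice. Racemic hydrochloride test compound given s.c., with testing 5 min later. %MPE = [(test−control)/(10−control)]×100. 8–12 mice per dose, minimum four doses; ED50 with confidence limits from the dose-response curve.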

mice [7] = assay: spontaneous activity; type: in vivo, mouse; settings: ratio of ED50 values
mice [8] = assay: hypothermia; type: in vivo, mouse; settings: ratio of ED50 values
Method in brief: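 Mouse rectal temperature read by thermistor probe (inserted 24 mm) and digital thermometer, just before and 30 min after s.c. saline or racemic hydrochloride test compound. Change in temperature calculated for each mouse.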

mice [9] = assay: hot-plate test; type: in vivo, mouse
Method in brief: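 Mice in a 10 cm glass cylinder on a 55.0 °C hot plate. Two control latencies, at least 10 min apart, per mouse; normal latency 8–12 sec. Endpoint: jumping or paw licking. Eight mice per dose got racemic hydrochloride test compound s.c. and were tested 5 min later. %MPE = [(test−control)/(40−control)]×100; ED50 from dose-response curve.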

mice [10] = assay: antagonism of nicotine-induced antinociception, tail-flick test; type: in vivo; settings: Mus musculus, sc, read-out: AD50 (µg/kg) tail-flick
mice [11] = settings: mouse; antagonism of nicotine-induced antinociception; cited from earlier work
mice [12] = settings: mouse; antagonism of nicotine-induced antinociception; cited from earlier work; remark: listed apart in the source

Clc1ncc([C@H]2C[C@@H]3CC[C@H]2N3)cc1-c1ccccc1 [5a]
ED50 mg/kg hot-plate (mice [1]; (confidence limits)): 1.0 ^g (0.5–2.0) mg/kg | ED50 mg/kg tail-flick (mice [2]; (confidence limits)): 0.7 ^g (0.5–1.0) mg/kg | times higher affinity at the α4β2 nAChR than nicotine (α4β2 nAChR): 71 times | times higher affinity at the α4β2 nAChR than varenicline (α4β2 nAChR): 6 times | ED50 mg/kg hypothermia (mice [3]; (confidence limits)): 0.4 ^g (0.1–0.9) mg/kg | ED50 mg/kg spontaneous activity (mice [4]; (confidence limits)): 0.35 ^g (0.2–0.85) mg/kg

Fc1cccc(-c2cc([C@H]3C[C@@H]4CC[C@H]3N4)cnc2Cl)c1 [5c, 3′-(3-Fluorophenyl)epibatidine]
times more potent as an antagonist than varenicline in the hot-plate test (mice [5]): 5.5 times

Clc1cccc(-c2cc([C@H]3C[C@@H]4CC[C@H]3N4)cnc2Cl)c1 [5e, 3′-(3-Chlorophenyl)epibatidine]
times more potent as an antagonist than varenicline in the hot-plate test (mice [5]): 5.9 times | selectivity for α4β2 nAChR relative to α7 nAChR (α4β2 nAChR): greater than 2000 fold

Nc1cccc(-c2cc([C@H]3C[C@@H]4CC[C@H]3N4)cnc2Cl)c1 [5j, 3′-(3-Aminophenyl)epibatidine]
AD50 (µg/kg) hot-plate (mice [5]; mouse, antagonism of nicotine-induced antinociception, (confidence limits)): 26 (5–90) µg/kg | times more potent as an antagonist than varenicline in the hot-plate test (mice [5]): 18 times | times weaker than epibatidine (1), tail-flick (mice [6]; ratio of ED50 values): 57 times | times weaker than epibatidine (1), spontaneous activity (mice [7]): 30 times | times weaker than epibatidine (1), hypothermia (mice [8]): 76 times | times weaker than epibatidine (1), hot-plate (mice [9]; ratio of ED50 values): 75 times

COc1ccc(-c2cc([C@H]3C[C@@H]4CC[C@H]3N4)cnc2Cl)cc1 [5k, 3′-(4-Methoxylphenyl)epibatidine]
ED50 (mice [10]): 10 µg/kg

CN(C)c1cccc(-c2cc([C@H]3C[C@@H]4CC[C@H]3N4)cnc2Cl)c1 [5m, 3′-(3-Dimethylaminophenyl)epibatidine]
agonist activity in the tail-flick test (mice [6]; mouse): did not have agonist activity | agonist activity in the hot-plate test (mice [9]; mouse): did not have agonist activity

Clc1ccc([C@@H]2C[C@H]3CC[C@@H]2N3)cn1 [(+)-epibatidine, epibatidine]
ED50 mg/kg tail-flick (mice [2]): 0.0061 ^e mg/kg

Clc1ccc([C@@H]2C[C@H]3CC[C@@H]2N3)cn1 [(−)-epibatidine, epibatidine]
ED50 mg/kg tail-flick (mice [2]): 0.0066 ^e mg/kg

c1cnc2cc3c(cc2n1)[C@@H]1CNC[C@H]3C1 [varenicline, reference compound]
agonist activity in the hot-plate test (mice [1]): inactive | AD50 (µg/kg) tail-flick (mice [11]): 0.2 µg/kg | agonist activity in the tail-flick test (mice [2]): inactive | AD50 (µg/kg) hot-plate (mice [12]): 470 µg/kg | ED50 mg/kg hypothermia (mice [3]): 2.8 mg/kg | ED50 mg/kg spontaneous activity (mice [4]): 2.1 mg/kg
